# Measured values taken from ChEMBL document CHEMBL5136968, “Posttranslational modifications of α-conotoxins: sulfotyrosine and C-terminal amidation stabilise structures and increase acetylcholine receptor binding” (RSC Med Chem, 2021).
# Positions of bridges follow the written chain, without caps; N, C: chain ends. Non-standard residues stand in square brackets, D forms with d. Residues, ends and D or L forms follow the SMILES beside them. sY = N[C@@H](Cc1ccc(OS(=O)(=O)O)cc1)C(=O)O
# Tests used:
# [1] = Displacement of [3H]-epibatidine from Aplysia californica Acetylcholine-binding protein measured after 1 hr by liquid scintillation counter
# How it was run: (§1)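 Recombinant AChBP expressed in E. coli (IPTG induction, 16 °C), coated onto wells at 1 ng μL−1. Incubated 1 h at 4 °C with [3H]-epibatidine (1 nM final) and increasing peptide in PBS with 0.05% BSA. Unbound ligand washed off; bound radioactivity counted by liquid scintillation. One-site competition fit gives Ki. Triplicate, three independent experiments; pKi as mean with 95% CI.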
# [2] = target: Acetylcholine-binding protein (Lymnaea stagnalis, UniProt P58154); experiment: Displacement of [3H]-epibatidine from Lymnaea stagnalis Acetylcholine-binding protein measured after 1 hr by liquid scintillation counter; how it was run: as §1
# Sequence of Acetylcholine-binding protein (P58154 whole entry): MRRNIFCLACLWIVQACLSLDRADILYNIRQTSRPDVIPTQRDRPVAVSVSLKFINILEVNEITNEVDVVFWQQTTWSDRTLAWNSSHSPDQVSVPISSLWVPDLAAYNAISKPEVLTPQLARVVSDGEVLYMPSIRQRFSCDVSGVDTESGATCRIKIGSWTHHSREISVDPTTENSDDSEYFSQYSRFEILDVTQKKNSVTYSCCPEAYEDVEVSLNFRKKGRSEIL
Compound,pKi [1],Ki [2] [µM]
"CC(C)C[C@@H]1NC(=O)[C@H](CO)NC(=O)[C@@H]2CSSC[C@@H](C(N)=O)NC(=O)[C@H](Cc3ccc(OS(=O)(=O)O)cc3)NC(=O)[C@H](CC(=O)O)NC(=O)[C@@H]3CCCN3C(=O)[C@H](CC(N)=O)NC(=O)[C@H](CC(N)=O)NC(=O)[C@H](C)NC(=O)[C@H](C)NC(=O)[C@H](CSSC[C@H](NC(=O)CN)C(=O)N2)NC(=O)[C@@H]2CCCN2C(=O)[C@@H]2CCCN2C1=O (H-GCCSLPPCAANNPD[sY]C-NH2; disulfide 2-8, 3-16)",8.92,3.8
"CC(C)C[C@@H]1NC(=O)[C@H](CO)NC(=O)[C@@H]2CSSC[C@@H](C(=O)O)NC(=O)[C@H](Cc3ccc(O)cc3)NC(=O)[C@H](CC(=O)O)NC(=O)[C@@H]3CCCN3C(=O)[C@H](CC(N)=O)NC(=O)[C@H](CC(N)=O)NC(=O)[C@H](C)NC(=O)[C@H](C)NC(=O)[C@H](CSSC[C@H](NC(=O)CN)C(=O)N2)NC(=O)[C@@H]2CCCN2C(=O)[C@@H]2CCCN2C1=O (H-GCCSLPPCAANNPDYC-OH; disulfide 2-8, 3-16)",7.51,> 100
"CC(C)C[C@@H]1NC(=O)[C@H](CO)NC(=O)[C@@H]2CSSC[C@@H](C(=O)O)NC(=O)[C@H](Cc3ccc(OS(=O)(=O)O)cc3)NC(=O)[C@H](CC(=O)O)NC(=O)[C@@H]3CCCN3C(=O)[C@H](CC(N)=O)NC(=O)[C@H](CC(N)=O)NC(=O)[C@H](C)NC(=O)[C@H](C)NC(=O)[C@H](CSSC[C@H](NC(=O)CN)C(=O)N2)NC(=O)[C@@H]2CCCN2C(=O)[C@@H]2CCCN2C1=O (H-GCCSLPPCAANNPD[sY]C-OH; disulfide 2-8, 3-16)",8.33,> 100
"CC(C)C[C@@H]1NC(=O)[C@H](CO)NC(=O)[C@@H]2CSSC[C@@H](C(N)=O)NC(=O)[C@H](Cc3ccc(O)cc3)NC(=O)[C@H](CC(=O)O)NC(=O)[C@@H]3CCCN3C(=O)[C@H](CC(N)=O)NC(=O)[C@H](CC(N)=O)NC(=O)[C@H](C)NC(=O)[C@H](C)NC(=O)[C@H](CSSC[C@H](NC(=O)CN)C(=O)N2)NC(=O)[C@@H]2CCCN2C(=O)[C@@H]2CCCN2C1=O (H-GCCSLPPCAANNPDYC-NH2; disulfide 2-8, 3-16)",8.85,9.12
